{"source": "ChEMBL document CHEMBL1124000", "about": "“N-acylphenylalanines and related compounds. A new class of oral hypoglycemic agents” (1988)", "note": "Where a SMILES comes first, the peptide text is derived from it.", "data": [{"system": "Mus musculus", "experiment": "Hypoglycemic activity at the lowest dose that causing 20% blood glucose decrease (fasting mice, po)", "assay_type": "functional", "settings": "not given", "procedure,_shortened": "(§1)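 Male ICR-CD1 mice, 5 weeks old, fasted 18 h, groups of five. Given orally as a suspension in 0.5% (carboxymethyl)cellulose-0.14 M NaCl, 1 mL/kg; vehicle-treated control group run in parallel. Doses 500, 250, 100, 50, 25 and 10 mg/kg. Blood drawn from carotid 1 h after dosing; glucose measured enzymatically by glucose-oxidase-peroxidase; Student's t test (p < 0.05).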", "units": {"Dose": "mg/kg"}, "values": [{"compound": "O=C(N[C@@H](Cc1ccccc1)C(=O)O)c1ccccc1", "Dose": 150}, {"compound": "O=C(N[C@@H](Cc1ccccc1)C(=O)O)C1CCCC1", "Dose": 50}, {"compound": "COc1ccc(C(=O)N[C@@H](Cc2ccccc2)C(=O)O)cc1", "Dose": 100}, {"compound": "O=C(N[C@@H](Cc1ccccc1)C(=O)O)c1cc2ccccc2o1", "Dose": 100}, {"compound": "O=C(N[C@@H](Cc1ccccc1)C(=O)O)C1CC=CCC1", "note": "(some centres not stated)", "Dose": 100}, {"compound": "O=C(N[C@@H](Cc1ccccc1)C(=O)O)c1ccc2ccccc2c1", "Dose": 250}, {"compound": "O=C(N[C@@H](Cc1ccccc1)C(=O)O)C1CCCCC1", "Dose": 100}, {"compound": "O=C(N[C@@H](Cc1ccccc1)C(=O)O)c1ccc2c(c1)OCO2", "Dose": 100}, {"compound": "O=C(N[C@@H](Cc1ccccc1)C(=O)O)c1ccc2c(c1)CCC2", "Dose": 250}, {"compound": "CCOc1ccc(C(=O)N[C@@H](Cc2ccccc2)C(=O)O)cc1", "Dose": 100}, {"compound": "Cc1ccc(C(=O)N[C@@H](Cc2ccccc2)C(=O)O)cc1", "Dose": 100}, {"compound": "O=C(NC(Cc1ccccc1)C(=O)O)c1ccccc1", "note": "(configuration not stated)", "Dose": 500}, {"compound": "CCCCNC(=O)NS(=O)(=O)c1ccc(C)cc1", "note": "[TOLBUTAMIDE]", "Dose": 25}]}, {"system": "Mus musculus", "experiment": "Hypoglycemic activity was determined as decrease in blood glucose at a dose 250 mg/kg in fasting mice after peroral administration.", "assay_type": "functional", "settings": "route oral", "procedure,_shortened": "as §1", "units": {"Decrease": "%"}, "values": [{"compound": "O=C(O)[C@H]1Cc2ccccc2CN1C(=O)c1ccccc1", "Decrease": "<20"}, {"compound": "O=C(O)/C(=C/c1ccccc1)NC(=O)c1ccccc1", "Decrease": "<20"}, {"compound": "O=C(O)[C@@H]1Cc2ccccc2CN1C(=O)c1ccccc1", "Decrease": "<20"}, {"compound": "O=C(N[C@@H](Cc1ccccc1)C(=O)O)c1ccncc1", "Decrease": "<20"}, {"compound": "O=C(N[C@H](Cc1ccccc1)C(=O)O)c1ccccc1", "Decrease": "<20"}, {"compound": "O=C(N[C@H](Cc1ccccc1)C(=O)O)C1CCCC1", "Decrease": "<20"}, {"compound": "O=C(O)[C@H](Cc1ccccc1)NC(=O)[C@@H]1CCCN1C(=O)c1ccccc1", "Decrease": "<20"}, {"compound": "Cc1cccc(C(=O)N[C@@H](Cc2ccccc2)C(=O)O)c1", "Decrease": "<20"}, {"compound": "O=C(N[C@@H](Cc1ccccc1)C(=O)O)c1ccc2ccccc2n1", "Decrease": "<20"}, {"compound": "O=C(O)[C@H](Cc1ccccc1)NCc1ccccc1", "Decrease": "<20"}, {"compound": "O=C(O)[C@H](Cc1ccccc1)NC(=O)[C@H]1CCCN1C(=O)c1ccccc1", "Decrease": "<20"}, {"compound": "O=C(N[C@@H](Cc1ccccc1)C(=O)O)C1CCCCCC1", "Decrease": "<20"}, {"compound": "O=C(O)/C(=C\\c1ccccc1)NC(=O)c1ccccc1", "Decrease": "<20"}, {"compound": "O=C(N[C@@H](Cc1ccccc1)C(=O)O)c1cnc2ccccc2c1", "Decrease": "<20"}, {"compound": "O=C(N[C@@H](Cc1ccccc1)C(=O)O)c1cccnc1", "Decrease": "<20"}, {"compound": "O=C(N[C@@H](Cc1ccccc1)C(=O)O)c1ccc2ncccc2c1", "Decrease": "<20"}, {"compound": "Cc1ccccc1C(=O)N[C@@H](Cc1ccccc1)C(=O)O", "Decrease": "<20"}, {"compound": "O=C(N[C@@H](Cc1ccccc1)C(=O)O)c1cccc2ccccc12", "Decrease": "<20"}, {"compound": "CC(=O)N1CCC[C@H]1C(=O)N[C@@H](Cc1ccccc1)C(=O)O", "note": "(Ac-Pro-Phe-OH)", "Decrease": "<20"}]}]}
